For test [1], the species on record is Rattus norvegicus. The test can be described thus: Saluretic activity in rats after 5-24 hours, as chloride ion concentration in urine. Format: functional. The method, boiled down:
(§1)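 Male Sabra rats (170-200 g), fasted 18 h, dosed orally 50 mg/kg in saline at 25 mL/kg, eight per compound, two per metabolic cage, no food or water. Urine collected 5 and 24 h after dosing and centrifuged. Chloride titrated with Hg(NO3)2/diphenylcarbazone after HNO3 acidification; Na+ and K+ by atomic absorption.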

The species entered for test [2] is Rattus norvegicus. In words: Saluretic activity in rats after 5-24 hours, as sodium ion concentration in urine. It is filed as functional. The method, boiled down:
as §1

The species entered for test [3] is Rattus norvegicus. The test can be described thus: Saluretic activity in rats after 5-24 hours, as ratio of Na+/K+ ion concentration in urine. Format: functional. The method, boiled down: as §1
The species entered for test [4] is Rattus norvegicus. The test can be described thus: Saluretic activity in rats after 0-24 hours, as potassium ion concentration in urine. It is filed as functional. The method, boiled down:
as §1

Test [5] is filed under the species Rattus norvegicus. The test can be described thus: Saluretic activity in rats after 0-24 hours, as sodium ion concentration in urine. Format: functional. The method, boiled down: as §1
Test [6] is filed under the species Rattus norvegicus. In words: Diuretic activity in rats at time intervals of 5-24 hours. Format: functional, Urine. The essentials: (§2)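 Male Sabra rats (170-200 g), starved 18 h, given 50 mg/kg by stomach tube in saline (25 mL/kg load), eight per compound, saline and furosemide controls run alongside. Held two per metabolic cage at 22 °C without food or water. Urine volume measured at 5 and 24 h collections.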

For test [7], the species on record is Rattus norvegicus. In words: Saluretic activity in rats after 0-5 hours, as chloride ion concentration in urine. Format: functional. The essentials:
as §1

The species entered for test [8] is Rattus norvegicus. In words: Saluretic activity in rats after 0-24 hours, as chloride ion concentration in urine. It is filed as functional. The essentials: as §1
The species named for test [9] is Rattus norvegicus. The test can be described thus: Compound was tested for antihypertensive activity in rat after 4 hr postdose. Format: functional. The method, boiled down: (§3)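 DOCA/saline hypertensive Sprague-Dawley rats (250-350 g), six per group, given 10 mg/kg doca s.c. daily with saline until systolic BP reached 170 mmHg (usually 3-4 weeks). Oral 25 mg/kg in 5 mL/kg 1% methylcellulose. Systolic BP by tail-cuff before and 1, 4, 24 h after; drop reported as mean ± SD.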

The species named for test [10] is Rattus norvegicus. The test can be described thus: Saluretic activity in rats after 0-24 hours, as ratio of Na+/K+ ion concentration in urine. It is filed as functional. The method, boiled down:
as §1

Test [11] is filed under the species Rattus norvegicus. In words: Compound was tested for antihypertensive activity in rat after 24 hr postdose. It is filed as functional. The essentials: as §3
For test [12], the species on record is Rattus norvegicus. In words: Saluretic activity in rats after 0-5 hours, as potassium ion concentration in urine. It is filed as functional. The essentials:
as §1

The species named for test [13] is Rattus norvegicus. In words: Compound was tested for antihypertensive activity in rat after 1 hr postdose. Format: functional. The essentials: as §3
Test [14] is filed under the species Rattus norvegicus. The test can be described thus: Saluretic activity in rats after 5-24 hours, as potassium ion concentration in urine. Format: functional. The method, boiled down: as §1
The species named for test [15] is Rattus norvegicus. The test can be described thus: Saluretic activity in rats after 0-5 hours, as ratio of Na+/K+ ion concentration in urine. It is filed as functional. The method, boiled down:
as §1

The species entered for test [16] is Rattus norvegicus. The test can be described thus: Diuretic activity in rats at time intervals of 0-24 hours. It is filed as functional, Urine. The essentials: as §2
Test [17] is filed under the species Rattus norvegicus. The test can be described thus: Diuretic activity in rats at time intervals of 0-5 hours. Format: functional, Urine. The method, boiled down: as §2
The species entered for test [18] is Rattus norvegicus. The test can be described thus: Saluretic activity in rats after 0-5 hours, as sodium ion concentration in urine. Format: functional. The essentials:
as §1

Take `CN1NCc2cc(Cl)c(S(N)(=O)=O)cc2C1=O`: the Saluretic activity was 3.15 m equiv kg-1 in test [1]; 5.98 m equiv kg-1 in [2]; 7.82 m equiv kg-1 in [4]; 10.43 m equiv kg-1 in test [5]; 6.2 m equiv kg-1 in test [7]; 9.35 m equiv kg-1 in [8]. The Saluretic activity in test [12] worked out at 2.55 m equiv kg-1; in test [14] it was 5.27 m equiv kg-1; in test [18], 4.45 m equiv kg-1. Moreover, the Ratio in [3] is given as 1.13; in test [10], 1.33; in test [15], 1.74. Moreover, the Diuretic activity in [6] came out at 6.8 mL; in test [16], 11.8 mL; in [17], 5 mL. The “Decrease in blood pressure” value in test [9] is given as 45 mmHg; in test [11] it was 22.7 mmHg; in test [13] it was 31.3 mmHg.
Take `NS(=O)(=O)c1cc2c(cc1Cl)CNNC2=O`: the Saluretic activity in [1] was 4.16 m equiv kg-1; in [2], 4.36 m equiv kg-1; in test [4], 5.63 m equiv kg-1; in [5], 10.91 m equiv kg-1; in test [7] it was 8.32 m equiv kg-1; in test [8] it was 12.48 m equiv kg-1. Further, the Saluretic activity in test [12] is on record as 2.18 m equiv kg-1; in test [14] it was 3.45 m equiv kg-1; in [18] it was 6.55 m equiv kg-1. The Ratio is on record as 1.27 in [3], 1.94 in test [10] and 3 in test [15]. In addition, the figures for the Diuretic activity in test [6], in test [16] and in [17] were 6.2 mL, 12.7 mL and 6.5 mL, respectively. Moreover, the “Decrease in blood pressure” value in [9] is 31 mmHg; in [11], 27 mmHg; in test [13], 24.7 mmHg.
Take `Cn1ncc2cc(S(N)(=O)=O)c(Cl)cc2c1=O`: the Saluretic activity worked out at 5 m equiv kg-1 in test [1]; 5.26 m equiv kg-1 in test [2]; 5.16 m equiv kg-1 in test [4]; 7.84 m equiv kg-1 in test [5]; 2.22 m equiv kg-1 in [7]; 7.22 m equiv kg-1 in test [8]. The results for the Saluretic activity in test [12], in test [14] and in test [18] were 1.24 m equiv kg-1, 3.92 m equiv kg-1 and 2.58 m equiv kg-1, respectively. In addition, the Ratio in test [3] is reported as 1.34; in [10] it was 1.52; in test [15] it was 2.1. Besides, the Diuretic activity in test [6] was 2.6 mL; in test [16], 4.8 mL; in [17], 2.2 mL. Also, the “Decrease in blood pressure” value in [9] is 47 mmHg; in test [11] it was 19.3 mmHg; in test [13] it was 29.7 mmHg.
For the molecule `NS(=O)(=O)c1cc2c(O)nncc2cc1Cl`, the Saluretic activity in test [1] is 4.1 m equiv kg-1; in [2], 4.21 m equiv kg-1; in test [4], 5.06 m equiv kg-1; in test [5] it was 12.37 m equiv kg-1; in test [7], 9.87 m equiv kg-1; in [8], 13.97 m equiv kg-1. Also, the Saluretic activity in test [12] stood at 2.55 m equiv kg-1; in test [14] it was 2.51 m equiv kg-1; in test [18], 8.16 m equiv kg-1. Besides, the Ratio in test [3] worked out at 1.68; in [10], 2.44; in test [15] it was 3.18. The Diuretic activity in test [6] was 3.6 mL; in test [16], 11.3 mL; in test [17] it was 7.7 mL. Also, the “Decrease in blood pressure” value came to 33.7 mmHg in test [9], 38 mmHg in test [11] and 13.7 mmHg in [13].
As for `Cn1ncc2cc(Cl)c(S(N)(=O)=O)cc2c1=O`, the Saluretic activity in test [1] is recorded as 2.3 m equiv kg-1; in test [2], 2.4 m equiv kg-1; in test [4] it was 4.76 m equiv kg-1; in test [5] it was 11.1 m equiv kg-1; in test [7] it was 7.27 m equiv kg-1; in [8] it was 9.57 m equiv kg-1. The Saluretic activity is on record as 2.67 m equiv kg-1 in test [12], 2.09 m equiv kg-1 in [14] and 8.7 m equiv kg-1 in test [18]. In addition, the Ratio is on record as 1.15 in [3], 2.33 in test [10] and 3.27 in test [15]. Moreover, the results for the Diuretic activity in test [6], in test [16] and in test [17] were 2.7 mL, 8.8 mL and 6.1 mL, respectively. In addition, the “Decrease in blood pressure” value in test [9] is given as 47.7 mmHg; in test [11] it was 26.3 mmHg; in test [13] it was 31.7 mmHg.
Regarding `NS(=O)(=O)c1cc2c(cc1Cl)CNN(Cc1ccco1)C2=O`, the Saluretic activity in test [1] is given as 2.98 m equiv kg-1; in [2] it was 3.09 m equiv kg-1; in [4], 5.75 m equiv kg-1; in test [5] it was 9.83 m equiv kg-1; in [7] it was 8.45 m equiv kg-1; in [8] it was 11.43 m equiv kg-1. The Saluretic activity was determined as 2.38 m equiv kg-1 in [12], 3.37 m equiv kg-1 in test [14] and 6.74 m equiv kg-1 in test [18]. Further, the values for the Ratio in test [3], in test [10] and in [15] were 0.92, 1.71 and 2.83, respectively. The Diuretic activity in test [6] worked out at 3.8 mL; in test [16], 10.5 mL; in test [17], 6.7 mL. For the same molecule, the “Decrease in blood pressure” value in [9] came to 31.3 mmHg; in test [11], 23 mmHg; in test [13], 25.3 mmHg.
For `NS(=O)(=O)c1cc2c(cc1Cl)C(=O)NNC2`, the Saluretic activity was 6.28 m equiv kg-1 in test [1]; 5.84 m equiv kg-1 in test [2]; 5.52 m equiv kg-1 in [4]; 9.07 m equiv kg-1 in test [5]; 3.49 m equiv kg-1 in test [7]; 9.77 m equiv kg-1 in [8]. Moreover, the Saluretic activity in test [12] is listed as 1.58 m equiv kg-1; in test [14], 3.94 m equiv kg-1; in test [18], 3.23 m equiv kg-1. The Ratio in test [3] was 1.48; in [10] it was 1.64; in test [15], 2.04. Besides, the Diuretic activity in [6] was 3.7 mL; in test [16], 6.6 mL; in test [17], 2.9 mL. For the same molecule, the “Decrease in blood pressure” value in [9] was 51 mmHg; in [11], 47.7 mmHg; in [13], 34.7 mmHg.
For `NS(=O)(=O)c1cc2cnn(-c3cccc(C(F)(F)F)c3)c(=O)c2cc1Cl`, the values for the Ratio in test [3], in test [10] and in [15] were 1.41, 1.44 and 1.66, respectively. Moreover, the Saluretic activity in test [4] stood at 5.16 m equiv kg-1; in [5], 7.41 m equiv kg-1; in test [12], 0.49 m equiv kg-1; in [14], 4.67 m equiv kg-1; in test [18] it was 0.82 m equiv kg-1. Moreover, the figures for the Diuretic activity in test [6], in test [16] and in test [17] were 4 mL, 4.9 mL and 0.9 mL, respectively. For the same molecule, the “Decrease in blood pressure” value is given as 54 mmHg in test [9], 27.7 mmHg in test [11] and 35.6 mmHg in test [13].
On to `NNc1nncc2ccccc12` [HYDRALAZINE], for which the “Decrease in blood pressure” value in [9] was 75.1 mmHg; in test [11], 35.3 mmHg; in [13], 72.4 mmHg.
In the case of `NS(=O)(=O)c1cc2c(cc1Cl)NCNS2(=O)=O` [HYDROCHLOROTHIAZIDE], the results for the “Decrease in blood pressure” value in [9], in test [11] and in [13] were 36.7 mmHg, 18 mmHg and 28.6 mmHg, respectively.

For the origin of these results see ChEMBL document CHEMBL1123499, “Synthesis, saludiuretic, and antihypertensive activity of 6,7-disubstituted 1(2H)- and 3,4-dihydro-1(2H)-phthalazinones” (1986).
